# In the library only some 0.58% were active in any assay of this set; here they are far more common.
# OXTR ag: agonists of human oxytocin receptor | P30559 | hit rate 0.32% among 320,000 | activation, % at 3 µM | AID 2435 | CHO-OTR cells, Fluo-8 calcium fluorescence; normalized: DMSO 0%, oxytocin 100%;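 active means activation above the mean of all tested compounds plus 3 SD, cutoff set per screening run, cut at about 20% in these data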;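 further: peak over basal fluorescence ratio from a 100 s FLIPR kinetic read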
# Target sequence (P30559 whole entry, looked up): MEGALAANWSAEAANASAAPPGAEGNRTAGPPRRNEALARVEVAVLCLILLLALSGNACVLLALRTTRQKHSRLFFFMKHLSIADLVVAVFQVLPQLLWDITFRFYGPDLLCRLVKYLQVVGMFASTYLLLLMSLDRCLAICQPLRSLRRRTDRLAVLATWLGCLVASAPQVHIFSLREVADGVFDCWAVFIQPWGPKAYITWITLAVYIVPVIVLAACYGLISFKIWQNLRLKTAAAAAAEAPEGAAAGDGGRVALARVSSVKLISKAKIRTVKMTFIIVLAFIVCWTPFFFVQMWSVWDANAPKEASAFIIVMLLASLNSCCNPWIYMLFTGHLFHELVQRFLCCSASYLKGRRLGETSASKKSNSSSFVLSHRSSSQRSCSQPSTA
# zfTRPN1 agonist: zebrafish TRPN1 (NompC) channel agonism | HEK293 zebrafish TRPN1-YFP, Fluo-8 calcium fluorescence; 100% = response to 87 µM carbachol | activation, % at 3 µM | hit rate 0.18% among 220,000;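 active means activation above its plate's cutoff, the mean activation of test wells on that plate plus 3 SD, cut at about 19% in these data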;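 further: 0% = DMSO alone and 100% = 87 µM carbachol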
#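 Assay system: Zebrafish TRPN1-YFP in HEK293 cells | Incubation: Dye loading 1 h at 37 °C, then 30 min room temperature | Measured by: Kinetic Fluo-8 fluorescence, ex 470-495, em 515-575 nm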
# TRPML3 agonist: agonists of human TRPML3 channel. Q8TDD5. HEK293 TRPML3-YFP, Fluo-8 calcium fluorescence; 100% = the carbachol control signal. activation, % at 3 µM. hit rate 0.29% among 220,000. AID 1448;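 active means activation above its plate's cutoff, the mean activation of the plate's test wells plus 3 SD, cut at about 12% in these data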;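 further: 0% = DMSO only wells and 100% = carbachol wells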
#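 Material: TRPML3-YFP stable HEK293 cells | Dosing: One concentration, 3 µM nominal, 0.3% DMSO | Timing: 125 s total fluorescence read per well | Technique: Fluo-8 calcium dye fluorescence, ex 470-495, em 515-575 nm | Measure: Percent activation from peak-to-basal fluorescence ratio, scaled between DMSO and carbachol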
# V1R ag counter: V1a receptor agonism, counter-screen for OXTR agonists. P37288. AID 2797. activation, % at 3 µM. CHO-V1R cells, Fluo-8 calcium fluorescence, agonist mode; 0% DMSO, 100% 3 nM vasopressin. hit rate 0.25% among 320,000;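 active means activation above the mean activation of all tested compounds plus 3 SD, per screening run, cut at about 20% in these data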;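 further: signal is peak over basal fluorescence ratio across a 100 second FLIPR read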
# OXTR potentiate: human OXTR potentiation; CHO-OTR cells, Fluo-8 calcium fluorescence, potentiator mode; 0% = oxytocin EC15, 100% = EC100; activation, % at 3 µM; hit rate 0.061% among 320,000;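 active means activation above that plate's cutoff, the mean activation of tested compounds plus 3 SD, cut at about 6.6% in these data, passing the limit was not always enough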;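 further: 100% uses oxytocin at 75 nM as the full agonist control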
#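 Assay system: CHO-OTR cells, human receptor / Also added: oxytocin at about EC15, sub-maximal agonist stimulus / Dosing: single dose, 3.0 µM nominal final compound concentration / Incubation: 6 min pre-incubation, 100 s read / Technique: Fluo-8 calcium dye fluorescence / Read-out: % activation vs EC15 and EC100 oxytocin / Benchmarks: EC15 oxytocin low, 75 nM oxytocin high / Replicates: singlicate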
# TRPN1 ag 2: counter-screen for TRPML3 agonists: agonists of zebrafish TRPN1 channel; shares compounds with TRPML3 agonist; HEK293 zebrafish TRPN1-YFP, Fluo-8 calcium fluorescence; scaled: carbachol wells 100%, DMSO wells 0%; activation, % at 3 µM; hit rate 10% among 310;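 active means mean activation over replicates above a set limit taken from the earlier TRPN1 channel primary screen, cut at about 19% in these data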;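 further: 100% = carbachol and 0% = 0.3% DMSO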
# TRPML3 confirm: confirmation of human TRPML3 channel agonists. shares compounds with TRPML3 agonist. HEK293 TRPML3-YFP, Fluo-8 calcium fluorescence; 100% set by carbachol, 0% by DMSO. activation, % at 3 µM. hit rate 80% among 310;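 active means activation above a set limit derived from the earlier primary screen, cut at about 12% in these data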
# OXTR agonist cf: confirmation of human oxytocin receptor agonists. shares compounds with OXTR ag. hit rate 20% among 390. activation, % at 3 µM. AID 434963. CHO-OTR cells, Fluo-8 calcium fluorescence, agonist;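 active means mean activation above about 20% derived from the earlier single-dose screen, limit read from the data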;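 further: peak over minimum fluorescence ratio per well during a 100 second FLIPR read; 0% = DMSO alone and 100% = oxytocin high control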
# V1aR counter 3x: activates V1a receptor in oxytocin agonist counter-screen | shares compounds with OXTR ag | CHO-V1R cells, Fluo-8 calcium fluorescence | activation, % at 3 µM | hit rate 10% among 390 | AID 434991;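 active means mean activation over triplicate exceeds the hit threshold set in the earlier primary screen, cut at about 20% in these data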;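 further: peak over basal fluorescence ratio within a 100 second read; 0% = DMSO alone and 100% = 3 nM vasopressin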
# * hit, by the source's call; · = no result shown.
SMILES,OXTR ag,zfTRPN1 agonist,TRPML3 agonist,V1R ag counter,OXTR potentiate,TRPN1 ag 2,TRPML3 confirm,others
CC(=O)c1sc(NC(=O)C2(F)C(F)(F)C(F)(F)C(F)(F)C(F)(F)C2(F)F)nc1C,21*,19,22*,11,-11,31*,16*,OXTR agonist cf=16;V1aR counter 3x=11
CCOC(=O)c1csc(NC(=O)CSc2nnnn2-c2ccc3c(c2)OCCO3)n1,23*,6,3,16,-9,·,·,OXTR agonist cf=8;V1aR counter 3x=7
CCC1Sc2ccc(S(=O)(=O)Nc3ccc(OC)c(OC)c3)cc2NC1=O (stereo unspecified),7,·,·,6,-23,·,·,
CC1(C)Cc2cccc(Oc3ccc(S(=O)(=O)N4CCCCC4)cn3)c2O1,-2,-2,20*,-1,-14,-1,30*,
CC(CCc1ccccc1)NS(=O)(=O)c1ccccc1Cl (stereo unspecified),-1,·,·,8,0,·,·,
CCN(CC(=O)NCc1cccs1)CC(=O)Nc1ccccc1C,0,·,·,1,-11,·,·,
O=C(/C=C/c1cccc(O)c1)c1cccnc1,1,1,4,1,-2,·,·,
CCOc1ccc(OCCNC(=O)C(NC(=O)c2c(F)cccc2F)C(C)C)cc1 (stereo unspecified),-2,·,·,0,2,·,·,
COc1cc(C(=O)NC(=S)NNC(=O)[C@H]2C[C@@H]2c2ccccc2)cc(OC)c1OC,28*,11,14*,10,-16,25*,33*,OXTR agonist cf=12;V1aR counter 3x=19
O=C(CSc1nnc(C2CC2)n1-c1ccccc1)N1CCCC1,1,·,·,1,-2,·,·,
COc1ccc(C(=O)N/N=C/c2sc3ccccc3c2O)cc1,10,4,1,7,-9,·,·,
Cc1ccc(N2C(=O)c3ccc(C(=O)N4CCN(c5ccc(C)c(C)c5)CC4)cc3C2=O)cc1,0,-1,1,0,-3,·,·,
CC(=O)Nc1ccc(S(=O)(=O)N(C)CC(=O)N(C)Cc2sccc2C)cc1,0,·,·,0,-7,·,·,
Cc1cc(C)c(S(=O)(=O)Nc2ccccc2-c2ccccc2)c(C)c1,-2,0,13*,-1,-8,0,45*,
O=S(=O)(Nc1ccccc1N1CCCCC1)c1cccs1,-4,-2,14*,-2,-1,-2,33*,
CC(C)NC(=O)N(C)C[C@H]1Oc2ccc(NC(=O)Cc3ccccc3)cc2C(=O)N([C@H](C)CO)C[C@@H]1C,3,·,·,3,2,·,·,
COc1cc(/C=C2\SC(=S)N(NC(=O)c3cccnc3)C2=O)ccc1O,11,10,7,14,-7,·,·,
O=C1c2ccccc2-c2onc3ccc(NCCCn4ccnc4)c1c23,82*,-1,-1,45*,-11,·,·,
Cn1c(=O)oc2cc(S(=O)(=O)N3CCC(C(=O)NCc4ccccc4Cl)CC3)ccc21,0,·,·,1,4,·,·,
Nc1nc2ccccc2n1CCOc1ccc(Cl)cc1,6,·,·,6,-8,·,·,
O=S(=O)(NCCCSc1ccccc1)c1ccccc1F,0,·,·,-1,-10,·,·,
Cc1cc(Cl)ccc1NC(=O)CSc1n[nH]c(N)n1,0,·,·,0,-4,·,·,
O=C(C[C@@H]1C/C=C\C[C@@H](Cc2ccc(F)cc2)C(=O)OCCNC1=O)N[C@H](CO)Cc1ccccc1,1,·,·,0,7,·,·,
CCOC(=O)C1=NN(C(=O)c2ccc(C)cc2)C(O)(c2ccc(Cl)cc2)C1 (stereo unspecified),37*,25*,18*,32*,-20,·,·,
O=C(Nc1ccc(OCc2ccccc2)cc1)c1cccnc1,21*,2,1,22*,-16,·,·,
SMILES,OXTR ag,zfTRPN1 agonist,TRPML3 agonist,V1R ag counter,OXTR potentiate,TRPN1 ag 2,TRPML3 confirm,others
Cc1ccc(OCc2nnc(SCC(=O)Nc3sc(C)c(C)c3C#N)n2C)cc1,21*,0,1,0,-19,·,·,OXTR agonist cf=-1;V1aR counter 3x=-1
O=C(C/C=N\OCc1ccc([N+](=O)[O-])cc1)Nc1ccccc1,3,-1,0,3,-7,·,·,
c1ccc2c(c1)OCCOCCOCCOCCOCCOc1ccccc1OCCOCCOCCO2,21*,11,12*,13,-11,25*,11,OXTR agonist cf=10;V1aR counter 3x=12
CC1CC(C)CN(C(=O)C(NS(=O)(=O)c2ccc(Br)s2)c2ccccc2)C1 (stereo unspecified),-3,-1,0,0,-7,·,·,
COc1ccc(OC)c(NC(=O)Cc2nn(C)c(=O)c3ccccc23)c1,20*,5,3,7,-20,·,·,OXTR agonist cf=7;V1aR counter 3x=9
COc1ccc(C(C)(C)C)cc1NC(=O)c1cc(S(=O)(=O)N(C)C)ccc1N1CCCC1,-3,-2,34*,-2,-9,0,33*,
Cc1noc(C)c1COC(=O)c1cccc(S(=O)(=O)N2CCCCCC2)c1,9,11,13*,6,-8,6,18*,
C[C@@H](C(=O)N1CCN(c2ccccc2)CC1)N1C(=O)C2CC=CCC2C1=O (stereo partly specified),0,·,·,0,-7,·,·,
O=C1NCC(c2ccccc2)C1C(=O)N/N=C/c1ccc(Cl)s1 (stereo unspecified),0,2,15*,2,-3,20*,20*,
COC(=O)[C@@]1(Cc2ccc(OC)cc2)[C@H]2c3cc(C(=O)N(C)C)n(CCc4ccc(OC)c(Br)c4)c3C[C@H]2CN1C(=O)c1ccccc1,1,1,1,2,-4,·,·,
COC(=O)C1=C(C)N(Cc2ccccc2)C(=NCc2ccc(OC)cc2)N[C@H]1c1cccc(F)c1,24*,·,·,20,-15,·,·,OXTR agonist cf=7;V1aR counter 3x=2
Cc1cc(-c2cc(C(=O)Nc3ccccc3)on2)nc(NC2CCCC2)n1,-2,·,·,-1,-6,·,·,
OC(COc1ccccc1)Cn1c2ccccc2c2ccccc21 (stereo unspecified),0,-2,0,0,3,·,·,
O=S(=O)(c1ccc(Cl)c2ccccc12)N1CCCC1,-2,-3,9,-1,-1,·,·,
Cc1cc(S(=O)(=O)Nc2ccc(C(=O)NCC3(N(C)C)CCCCC3)cc2)ccc1F,0,·,·,1,-15,·,·,
Cc1ccnc(N/C=C(\C#N)c2nc(-c3cccc(Br)c3)cs2)c1,31*,4,2,20,-9,·,·,OXTR agonist cf=128*;V1aR counter 3x=162*
O=C(O)c1ccc(S(=O)(=O)c2ccc(Sc3ccc(C(=O)O)c(C(=O)O)c3)cc2)cc1,0,-1,1,1,-5,·,·,
Cn1cc(S(=O)(=O)NC2CCCCC2)c(=O)n(C)c1=O,0,·,·,0,2,·,·,

# High-throughput results as filed in PubChem BioAssay.
